ChEMBL document CHEMBL3872208, “Synthesis and pharmacological characterization of novel N-(trans-4-(2-(4-(benzo[d]isothiazol-3-yl)piperazin-1-yl)ethyl)cyclohexyl)amides as potential multireceptor atypical antipsychotics” (Eur J Med Chem, 2016)
The source made the active and inactive calls. The calls are words filed in the database; no cut-off is given here.

How the values were obtained:
[1] = Apparent clearance in Sprague-Dawley rat plasma at 2 mg/kg, po administered as single dose by LC-MS/MS analysis; format: ADME, organism-based; details: read-out: CL(app) (converted)
How it was run: (§1)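 Male SD rats, single dose: 0.5 mg/kg i.v. or 2.0 mg/kg p.o. Vehicle is 5% DMSO, 10% Solutol HS 15 and 85% PBS. Heparinized blood is sampled at 5, 15 and 30 min and at 1, 2, 4, 8 and 24 h after dosing. Plasma is reported in ng/mL and brain in ng/g. F is derived from the p.o. and i.v. arms.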

[2] = Half life in Sprague-Dawley rat brain at 2 mg/kg, po administered as single dose by LC-MS/MS analysis; format: ADME, organism-based; how it was run: as §1
[3] = target: T1, Muscarinic acetylcholine receptor M1 (Homo sapiens, UniProt P11229); assay: Displacement of [3H]pirenzepine from recombinant human M1 receptor expressed in CHO cell membranes at 1 uM after 60 mins by scintillation counting method relative to control; details: CHO cell membranes expressing recombinant human M1 receptor, probe [3H]pirenzepine
T1 sequence (P11229 whole entry): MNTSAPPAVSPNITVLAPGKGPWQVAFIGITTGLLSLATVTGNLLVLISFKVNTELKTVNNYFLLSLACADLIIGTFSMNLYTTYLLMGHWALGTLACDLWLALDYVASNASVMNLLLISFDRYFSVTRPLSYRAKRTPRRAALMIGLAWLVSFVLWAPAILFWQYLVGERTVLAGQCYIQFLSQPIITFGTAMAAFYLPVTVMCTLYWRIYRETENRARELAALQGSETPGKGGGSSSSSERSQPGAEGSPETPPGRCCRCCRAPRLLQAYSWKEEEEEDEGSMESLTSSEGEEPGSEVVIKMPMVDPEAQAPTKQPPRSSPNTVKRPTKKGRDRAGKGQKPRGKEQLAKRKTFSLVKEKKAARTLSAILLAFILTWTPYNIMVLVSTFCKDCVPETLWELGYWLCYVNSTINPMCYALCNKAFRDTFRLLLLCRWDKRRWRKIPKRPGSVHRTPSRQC
How it was run: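 Nonspecific binding defined with […]. Filtered on PEI-soaked GF/B and scintillation counted. Expressed as percent inhibition of control specific binding at a single test concentration.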

[4] = Ratio of AUC (0 to t) in Sprague-Dawley rat brain to plasma at 2 mg/kg, po; format: ADME, organism-based; details: brain and plasma, read-out: Ratio AUC
How it was run: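 Male Sprague-Dawley rats given the test compound once orally at 2.0 mg/kg. Vehicle was 5% DMSO, 10% Solutol HS 15 and 85% PBS. Heparinized blood sampled at 5, 15, 30 min and 1, 2, 4, 8, 24 h after dosing; brain concentrations also measured (ng/g). Ratio is brain AUC0-t over plasma AUC0-t.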

D(3) dopamine receptor = D(3) dopamine receptor (Homo sapiens, UniProt P35462); assay: Displacement of [3H]methyl-spiperone from recombinant human D3 receptor expressed in CHO cell membranes after 60 mins by scintillation counting method
Sequence of D(3) dopamine receptor (P35462 whole entry): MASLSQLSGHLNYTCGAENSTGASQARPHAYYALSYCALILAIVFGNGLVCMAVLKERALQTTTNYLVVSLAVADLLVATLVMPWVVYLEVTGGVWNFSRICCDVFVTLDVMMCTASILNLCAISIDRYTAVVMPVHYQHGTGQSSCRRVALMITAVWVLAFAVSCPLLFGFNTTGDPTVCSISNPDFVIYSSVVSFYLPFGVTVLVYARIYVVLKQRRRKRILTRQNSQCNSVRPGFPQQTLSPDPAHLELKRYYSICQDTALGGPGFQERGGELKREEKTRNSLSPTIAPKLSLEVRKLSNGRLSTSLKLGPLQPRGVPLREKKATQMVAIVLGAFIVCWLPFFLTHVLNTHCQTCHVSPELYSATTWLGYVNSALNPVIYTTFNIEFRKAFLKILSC

[5] = target: T2, 5-hydroxytryptamine receptor 1A (Homo sapiens, UniProt P08908); assay: Displacement of [3H]8-OH-DPAT from recombinant human 5-HT1A receptor expressed in HEK293 cell membranes after 60 mins by scintillation counting method
T2 sequence (P08908 whole entry): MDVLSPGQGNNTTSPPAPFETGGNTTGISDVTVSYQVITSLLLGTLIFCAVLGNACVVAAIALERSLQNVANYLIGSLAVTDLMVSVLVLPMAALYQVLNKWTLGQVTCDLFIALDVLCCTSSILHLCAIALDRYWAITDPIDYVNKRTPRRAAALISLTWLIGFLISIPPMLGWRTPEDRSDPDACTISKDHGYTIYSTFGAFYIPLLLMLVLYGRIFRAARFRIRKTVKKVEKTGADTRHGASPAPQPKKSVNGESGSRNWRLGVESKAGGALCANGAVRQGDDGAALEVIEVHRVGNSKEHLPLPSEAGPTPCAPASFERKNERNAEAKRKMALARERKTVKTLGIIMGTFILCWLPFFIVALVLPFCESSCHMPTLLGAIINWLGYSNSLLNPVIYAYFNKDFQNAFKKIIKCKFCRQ

[6] = AUC (0 to t) in Sprague-Dawley rat plasma at 2 mg/kg, po administered as single dose by LC-MS/MS analysis; format: ADME, organism-based; how it was run: as §1
[7] = Half life in Sprague-Dawley rat brain at 0.5 mg/kg, iv administered as single dose by LC-MS/MS analysis; format: ADME, organism-based; how it was run: as §1
[8] = Cmax in Sprague-Dawley rat brain at 0.5 mg/kg, iv administered as single dose by LC-MS/MS analysis; format: ADME, organism-based; set-up: dose 0.5 mg/kg, route intravenous; how it was run: as §1
[9] = Cmax in Sprague-Dawley rat plasma at 2.0 mg/kg, po administered as single dose by LC-MS/MS analysis; format: ADME, organism-based; set-up: dose 2 mg/kg, route oral; how it was run: as §1
[10] = target: T2, 5-hydroxytryptamine receptor 1A; assay: Agonist activity at 5-HT1A receptor (unknown origin) expressed in CHOK1 cells co-expressing G-alpha 15 by Fluo-4 dye based FLIPR assay; format: cell-based, CHO-K1
[11] = target: 5-hydroxytryptamine receptor 2A (Homo sapiens, UniProt P28223); assay: Displacement of [3H]ketanserin from recombinant human 5-HT2A receptor expressed in HEK293 cell membranes after 60 mins by scintillation counting method
Sequence of 5-hydroxytryptamine receptor 2A (P28223 whole entry): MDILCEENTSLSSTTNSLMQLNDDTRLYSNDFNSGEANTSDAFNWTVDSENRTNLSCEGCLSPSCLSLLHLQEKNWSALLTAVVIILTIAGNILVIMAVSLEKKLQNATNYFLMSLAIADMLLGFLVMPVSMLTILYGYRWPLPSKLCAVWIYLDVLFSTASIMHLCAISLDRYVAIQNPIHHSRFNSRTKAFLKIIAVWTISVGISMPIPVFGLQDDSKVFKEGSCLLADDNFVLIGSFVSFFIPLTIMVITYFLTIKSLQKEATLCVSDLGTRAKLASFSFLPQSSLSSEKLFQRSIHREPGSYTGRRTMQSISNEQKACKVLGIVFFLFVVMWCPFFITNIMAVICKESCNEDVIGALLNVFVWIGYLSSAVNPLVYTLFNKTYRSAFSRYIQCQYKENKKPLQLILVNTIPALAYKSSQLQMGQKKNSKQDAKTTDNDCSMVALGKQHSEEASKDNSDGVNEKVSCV

[12] = Oral bioavailability in Sprague-Dawley rat brain at 2 mg/kg administered as single dose by LC-MS/MS analysis; format: ADME, organism-based; how it was run: as §1
[13] = AUC (0 to t) in Sprague-Dawley rat brain at 2 mg/kg, po administered as single dose by LC-MS/MS analysis; format: ADME, organism-based; how it was run: as §1
Rattus norvegicus [14] = assay: Cognitive enhancement effect in Sprague-Dawley rat assessed as reversal of PCP-impaired performance by measuring increase in time spent exploring novel object in comparison to familiar object at 0.1 to 0.2 mg/kg, po administered 60 mins prior to test by novel object recognition assay
Rattus norvegicus [15] = assay: Antipsychotic activity in Sprague-Dawley rat assessed as inhibition of conditioned avoidance behavior at 1.0 to 2.0 mg/kg, ip administered as single dose measured after 1 hr; format: functional, organism-based
How it was run: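 Male SD rats (150–180 g, 6 per group) trained in automated shuttle-boxes; only rats exceeding 80% avoidance were used. Single i.p. dose of 1.0 or 2.0 mg/kg given 1 h before a 20-trial session. Read-out is percentage of avoidance (mean ± SEM, n = 6), compared with the vehicle group.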

O=C(N[C@H]1CC[C@H](CCN2CCN(c3nsc4ccccc34)CC2)CC1)c1ccco1
CL/F [1]: 582 mL/min/kg | half-life [2]: 16.3 h | inhibition at 1 h, 1 µM [3]: 50.6% | Kp [4]: 16.1 | Ki (D(3) dopamine receptor): 0.13 nM | Ki [5]: 1.3 nM | AUC(0-t) [6]: 55 ng·h/mL | half-life [7]: 15.8 h | Cmax [8]: 259 ng/mL | Cmax [9]: 18.4 ng/mL | EC50 [10]: > 10000 nM | Ki [11]: 0.23 nM | bioavailability [12]: 20.7% | AUC(0-t) [13]: 884 ng·h/mL | Activity (Rattus norvegicus [14]): Active | inhibition (Rattus norvegicus [15]): Active
